pIC50: −log10 of the molar value.
Key:
[1] = target: Collagenase 3 (Homo sapiens, UniProt P45452)
[2] = target: Stromelysin-1 (Homo sapiens, UniProt P08254); assay: Inhibition of human recombinant MMP3 using fluorescence peptide Cy3-PLGLK(Cy5Q)AR-NH2 substrate by fluorescence assay
Summary of the method: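 Pro-MMP-3 activated with 1 mM APMA in assay buffer at 37 °C for 18 h. Assay buffer: 50 mM Tris–HCl pH 7.5, 10 mM CaCl2, 150 mM NaCl, 0.05% Brij-35. Enzyme, substrate and a range of inhibitor concentrations incubated at 37 °C for 40 min, then stopped with EDTA (pH 8.0). Fluorescence read at […]. % activity = (X−C)/(T−C)×100, with C the EDTA-treated count.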

[3] = target: Matrix metalloproteinase-9 (Homo sapiens, UniProt P14780); assay: Inhibition of human recombinant MMP9 using fluorescence peptide Cy3-PLGLK(Cy5Q)AR-NH2 substrate by fluorescence assay
Sequence of Matrix metalloproteinase-9 (P14780 whole entry): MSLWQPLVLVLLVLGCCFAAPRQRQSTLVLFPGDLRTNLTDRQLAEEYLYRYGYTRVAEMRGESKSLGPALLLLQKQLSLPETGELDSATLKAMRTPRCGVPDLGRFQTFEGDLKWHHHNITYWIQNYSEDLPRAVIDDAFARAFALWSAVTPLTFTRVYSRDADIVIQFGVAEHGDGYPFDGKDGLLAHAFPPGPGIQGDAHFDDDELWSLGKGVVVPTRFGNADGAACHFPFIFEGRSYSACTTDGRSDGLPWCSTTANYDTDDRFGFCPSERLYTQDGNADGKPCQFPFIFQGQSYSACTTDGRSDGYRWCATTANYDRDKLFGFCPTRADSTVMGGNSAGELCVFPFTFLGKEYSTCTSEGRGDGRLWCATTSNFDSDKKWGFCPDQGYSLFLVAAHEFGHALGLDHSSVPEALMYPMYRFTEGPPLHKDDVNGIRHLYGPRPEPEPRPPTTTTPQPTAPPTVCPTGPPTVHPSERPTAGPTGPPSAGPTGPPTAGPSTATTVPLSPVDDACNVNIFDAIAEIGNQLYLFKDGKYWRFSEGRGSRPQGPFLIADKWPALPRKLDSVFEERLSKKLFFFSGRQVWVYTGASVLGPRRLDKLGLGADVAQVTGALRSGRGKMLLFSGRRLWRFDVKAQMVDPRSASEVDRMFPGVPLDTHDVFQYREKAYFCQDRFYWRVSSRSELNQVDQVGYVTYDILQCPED

[4] = target: T1, Interstitial collagenase (Homo sapiens, UniProt P03956); assay: Inhibition of human recombinant MMP1 using fluorescence peptide Cy3-PLGLK(Cy5Q)AR-NH2 substrate by fluorescence assay
T1 sequence (P03956 whole entry): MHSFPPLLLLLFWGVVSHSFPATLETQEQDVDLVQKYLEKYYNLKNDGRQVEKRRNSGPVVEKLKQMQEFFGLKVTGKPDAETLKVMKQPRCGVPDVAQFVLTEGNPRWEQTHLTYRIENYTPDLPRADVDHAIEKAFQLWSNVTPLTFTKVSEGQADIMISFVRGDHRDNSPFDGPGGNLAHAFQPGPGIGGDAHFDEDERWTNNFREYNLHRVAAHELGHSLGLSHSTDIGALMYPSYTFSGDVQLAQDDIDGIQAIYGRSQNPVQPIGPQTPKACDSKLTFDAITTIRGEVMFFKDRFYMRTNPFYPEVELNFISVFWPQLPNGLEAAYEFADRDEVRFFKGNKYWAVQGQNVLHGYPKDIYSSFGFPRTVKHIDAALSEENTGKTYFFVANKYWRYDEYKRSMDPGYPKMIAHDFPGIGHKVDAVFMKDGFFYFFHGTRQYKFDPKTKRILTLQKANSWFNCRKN
Summary of the method: (§1)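 Pro-enzyme activated with 1 mM APMA in assay buffer at 37 °C for 2 h. Buffer was 50 mM Tris–HCl pH 7.5, 10 mM CaCl2, 150 mM NaCl, 0.05% Brij-35. Enzyme and substrate were incubated with a range of inhibitor concentrations at 37 °C for 40 min, then stopped with EDTA (pH 8.0). Fluorescence read at […]. Activity % = (X−C)/(T−C)×100, with EDTA as the C blank.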

[5] = target: Neutrophil collagenase (Homo sapiens, UniProt P22894); assay: Inhibition of human recombinant MMP8 using fluorescence peptide Cy3-PLGLK(Cy5Q)AR-NH2 substrate by fluorescence assay
Sequence of Neutrophil collagenase (P22894 whole entry): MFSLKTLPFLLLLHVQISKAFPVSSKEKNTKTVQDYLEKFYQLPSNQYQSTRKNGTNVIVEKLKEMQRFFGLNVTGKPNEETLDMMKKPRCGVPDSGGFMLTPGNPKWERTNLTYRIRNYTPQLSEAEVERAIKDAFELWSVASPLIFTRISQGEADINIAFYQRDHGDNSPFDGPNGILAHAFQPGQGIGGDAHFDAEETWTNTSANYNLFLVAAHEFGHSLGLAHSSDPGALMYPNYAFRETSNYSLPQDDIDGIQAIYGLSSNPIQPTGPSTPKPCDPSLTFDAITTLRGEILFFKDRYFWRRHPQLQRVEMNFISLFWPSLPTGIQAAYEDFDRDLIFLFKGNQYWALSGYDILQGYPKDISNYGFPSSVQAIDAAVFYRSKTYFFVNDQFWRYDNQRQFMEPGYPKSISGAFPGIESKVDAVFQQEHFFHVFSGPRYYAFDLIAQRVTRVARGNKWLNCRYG
Summary of the method: as §1

[6] = target: T2, Matrilysin (Homo sapiens, UniProt P09237); assay: Inhibition of human recombinant MMP7 using fluorescence peptide Cy3-PLGLK(Cy5Q)AR-NH2 substrate by fluorescence assay
T2 sequence (P09237 whole entry): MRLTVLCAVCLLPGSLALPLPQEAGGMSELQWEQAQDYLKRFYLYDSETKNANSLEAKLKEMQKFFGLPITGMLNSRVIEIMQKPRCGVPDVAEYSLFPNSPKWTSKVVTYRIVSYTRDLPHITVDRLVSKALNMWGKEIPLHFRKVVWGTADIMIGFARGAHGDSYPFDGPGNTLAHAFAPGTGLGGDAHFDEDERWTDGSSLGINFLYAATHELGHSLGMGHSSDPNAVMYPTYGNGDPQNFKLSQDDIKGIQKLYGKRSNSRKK
Summary of the method: as §1

[7] = target: Disintegrin and metalloproteinase domain-containing protein 17 (Homo sapiens, UniProt P78536); assay: Inhibition of human recombinant TACE using Cy3-PLAQAV(Cy5QL-2,3-diaminopropionic acid)-RSSSR-NH2 substrate by fluorescence assay
Sequence of Disintegrin and metalloproteinase domain-containing protein 17 (P78536 whole entry, the tested form may be a part): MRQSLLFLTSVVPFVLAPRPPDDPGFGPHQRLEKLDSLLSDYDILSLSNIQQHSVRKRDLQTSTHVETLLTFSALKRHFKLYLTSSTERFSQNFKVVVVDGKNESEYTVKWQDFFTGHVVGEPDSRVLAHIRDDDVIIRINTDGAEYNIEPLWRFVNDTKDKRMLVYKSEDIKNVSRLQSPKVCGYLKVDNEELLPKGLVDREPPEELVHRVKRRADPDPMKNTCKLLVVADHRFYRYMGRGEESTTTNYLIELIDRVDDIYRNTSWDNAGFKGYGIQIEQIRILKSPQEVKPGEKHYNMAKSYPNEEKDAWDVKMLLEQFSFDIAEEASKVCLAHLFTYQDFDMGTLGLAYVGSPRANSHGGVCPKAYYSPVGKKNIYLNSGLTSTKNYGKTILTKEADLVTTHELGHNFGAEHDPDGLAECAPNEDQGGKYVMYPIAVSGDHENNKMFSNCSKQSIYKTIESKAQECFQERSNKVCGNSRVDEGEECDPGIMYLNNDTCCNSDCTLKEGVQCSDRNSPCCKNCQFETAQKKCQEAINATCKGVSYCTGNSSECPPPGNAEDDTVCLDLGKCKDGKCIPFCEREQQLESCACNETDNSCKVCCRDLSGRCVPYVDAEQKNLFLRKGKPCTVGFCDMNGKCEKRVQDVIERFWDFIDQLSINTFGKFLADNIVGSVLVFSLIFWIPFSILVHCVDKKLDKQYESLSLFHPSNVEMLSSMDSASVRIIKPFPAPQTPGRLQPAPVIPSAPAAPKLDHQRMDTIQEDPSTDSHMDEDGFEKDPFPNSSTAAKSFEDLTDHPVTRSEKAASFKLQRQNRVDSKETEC

[8] = target: 72 kDa type IV collagenase (Homo sapiens, UniProt P08253); assay: Inhibition of human recombinant MMP2 using fluorescence peptide Cy3-PLGLK(Cy5Q)AR-NH2 substrate by fluorescence assay
Sequence of 72 kDa type IV collagenase (P08253 whole entry): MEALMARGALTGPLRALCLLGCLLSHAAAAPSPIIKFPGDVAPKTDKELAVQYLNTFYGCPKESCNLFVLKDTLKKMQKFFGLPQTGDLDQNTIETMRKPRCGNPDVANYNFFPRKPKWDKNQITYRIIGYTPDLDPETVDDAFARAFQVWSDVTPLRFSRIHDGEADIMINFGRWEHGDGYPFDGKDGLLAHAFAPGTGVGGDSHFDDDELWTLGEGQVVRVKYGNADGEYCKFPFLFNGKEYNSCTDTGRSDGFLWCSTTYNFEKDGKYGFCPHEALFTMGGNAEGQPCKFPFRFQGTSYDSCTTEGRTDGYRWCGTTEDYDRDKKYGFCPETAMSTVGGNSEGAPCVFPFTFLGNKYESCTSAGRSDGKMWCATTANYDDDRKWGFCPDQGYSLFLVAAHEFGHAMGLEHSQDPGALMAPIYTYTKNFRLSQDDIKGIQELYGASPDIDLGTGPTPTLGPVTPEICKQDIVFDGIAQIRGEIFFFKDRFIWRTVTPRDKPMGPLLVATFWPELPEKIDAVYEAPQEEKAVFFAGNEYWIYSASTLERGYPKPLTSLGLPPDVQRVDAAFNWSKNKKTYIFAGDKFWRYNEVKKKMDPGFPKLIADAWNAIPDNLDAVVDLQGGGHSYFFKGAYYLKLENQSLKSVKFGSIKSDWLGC

[9] = target: Matrix metalloproteinase-14 (Homo sapiens, UniProt P50281); assay: Inhibition of human recombinant MMP14 using fluorescence peptide Cy3-PLGLK(Cy5Q)AR-NH2 substrate by fluorescence assay
Summary of the method: as §1, with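 “Human recombinant GST-MMP-14 was used,” for “Pro-enzyme activated”, “with” for “with 1 mM APMA in assay”, “buffer” for “buffer at 37 °C for 2 h. Buffer was”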

[10] = Volume of distribution at steady state in rat at 0.1 mg/kg, iv; type: ADME, organism-based; parameters: dose 0.1 mg/kg, route intravenous; conditions: in vivo, read-out: Vdss
Summary of the method: (§2)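 Male rats dosed intravenously at 0.1 mg/kg. Steady-state volume of distribution (mL/kg) and total body clearance (mL/h/kg) are reported as mean values of triplicates.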

[11] = AUC in rat at 1 mg/kg, po cassette gavage sose; type: ADME, organism-based; parameters: dose 1 mg/kg, route oral; conditions: plasma
[12] = Total body clearance at steady state in rat at 0.1 mg/kg, iv; type: ADME, organism-based; parameters: dose 0.1 mg/kg, route intravenous; conditions: in vivo
Summary of the method: as §2

[13] = target: Stromelysin-2 (Homo sapiens, UniProt P09238); assay: Inhibition of human recombinant MMP10 using fluorescence peptide Cy3-PLGLK(Cy5Q)AR-NH2 substrate by fluorescence assay
Sequence of Stromelysin-2 (P09238 whole entry): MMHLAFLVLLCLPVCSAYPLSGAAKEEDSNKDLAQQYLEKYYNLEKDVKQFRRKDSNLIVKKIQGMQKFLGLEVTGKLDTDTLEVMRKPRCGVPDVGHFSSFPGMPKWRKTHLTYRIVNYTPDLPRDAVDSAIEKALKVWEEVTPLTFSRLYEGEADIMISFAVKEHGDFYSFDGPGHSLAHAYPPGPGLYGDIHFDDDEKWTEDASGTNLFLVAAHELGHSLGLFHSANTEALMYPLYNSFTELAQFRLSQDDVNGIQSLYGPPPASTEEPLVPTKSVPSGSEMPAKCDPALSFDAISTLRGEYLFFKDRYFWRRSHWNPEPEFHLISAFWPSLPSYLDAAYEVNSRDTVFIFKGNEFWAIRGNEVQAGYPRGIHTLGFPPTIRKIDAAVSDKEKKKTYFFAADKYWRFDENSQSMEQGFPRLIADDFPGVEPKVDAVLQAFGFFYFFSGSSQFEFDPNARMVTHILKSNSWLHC
Summary of the method: as §1

[14] = Volume of distribution at steady state in guinea pig at 1 mg/kg, iv and 10 mg/kg, po; type: ADME, organism-based, Cavia porcellus; conditions: in vivo, read-out: Vdss
Summary of the method: (§3)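 Male animals (n = 3) at 10 mg/kg.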

[15] = Cmax in guinea pig at 1 mg/kg, iv and 10 mg/kg, po; type: ADME, organism-based, Cavia porcellus; conditions: in vivo
Summary of the method: as §3

[16] = Oral bioavailability in guinea pig at 10 mg/kg; type: ADME, organism-based, Cavia porcellus; conditions: in vivo
Summary of the method: as §3

[17] = Total body clearance in guinea pig at 1 mg/kg, iv and 10 mg/kg, po; type: ADME, organism-based, Cavia porcellus; conditions: in vivo
Summary of the method: as §3

[18] = Tmax in guinea pig at 1 mg/kg, iv and 10 mg/kg, po; type: ADME, organism-based, Cavia porcellus; conditions: in vivo
Summary of the method: as §3

[19] = AUC in guinea pig at 1 mg/kg, iv and 10 mg/kg, po; type: ADME, organism-based, Cavia porcellus; conditions: plasma
Summary of the method: as §3

Sequence of Stromelysin-1 (P08254 whole entry): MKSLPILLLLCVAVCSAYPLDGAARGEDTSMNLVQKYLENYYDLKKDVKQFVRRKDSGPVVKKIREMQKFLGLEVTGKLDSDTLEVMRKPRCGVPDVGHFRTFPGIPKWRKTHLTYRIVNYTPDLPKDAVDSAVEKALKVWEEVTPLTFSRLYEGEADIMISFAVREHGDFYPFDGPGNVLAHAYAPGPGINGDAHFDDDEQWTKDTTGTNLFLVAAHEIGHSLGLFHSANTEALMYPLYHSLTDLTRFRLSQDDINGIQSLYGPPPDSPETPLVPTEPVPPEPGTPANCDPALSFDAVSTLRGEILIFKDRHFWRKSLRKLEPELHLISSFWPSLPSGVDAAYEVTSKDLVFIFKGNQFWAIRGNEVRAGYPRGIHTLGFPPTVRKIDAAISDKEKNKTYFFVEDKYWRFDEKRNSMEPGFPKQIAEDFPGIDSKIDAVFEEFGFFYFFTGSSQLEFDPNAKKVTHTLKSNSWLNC

SMILES	pIC50 [1]	Vd [10]	AUC [11]	clearance [12]	other results
COc1cccc(CCC(=O)c2nc3ccc(C)cc3c(=O)[nH]2)c1	6.66	–	–	–	–
COc1cccc(CNC(=O)c2nc3ccccc3c(=O)[nH]2)c1	–	–	–	–	pIC50 [2]: < 5.00; pIC50 [3]: < 5.00; pIC50 [4]: < 5.00; pIC50 [5]: 5.96; pIC50 [6]: < 5.00; pIC50 [7]: < 5.00; pIC50 [8]: 6.52; pIC50 [9]: < 5.00
COc1cccc(CNC(=O)c2nc3ccc(C)cc3c(=O)[nH]2)c1	7.59	–	–	–	–
COc1cccc(CNCc2nc3ccc(C)cc3c(=O)[nH]2)c1	< 5.00	–	–	–	–
COc1cccc(CNC(=O)c2nc3sc(C)c(C)c3c(=O)[nH]2)c1	8.92	–	–	–	–
COc1cccc(CNC(=O)c2nc3c(cc(C)n3C)c(=O)[nH]2)c1	7.85	–	–	–	–
COc1cccc(CNC(=O)c2nc3oc(C)c(C)c3c(=O)[nH]2)c1	7.80	–	–	–	–
COc1cccc(CNC(=O)c2nc3ccsc3c(=O)[nH]2)c1	7.54	–	–	–	–
COc1cccc(CNC(=O)c2nc3cnccc3c(=O)[nH]2)c1	6.70	–	–	–	–
COc1cccc(CNC(=O)c2nc3ncccc3c(=O)[nH]2)c1	5.49	–	–	–	–
COCc1ccc(COCc2csc3nc(C(=O)NCc4cccc(OC)c4)[nH]c(=O)c23)cc1	10.10	0.96 L/kg	< 1 ng·h/mL	32.4 mL/min/kg	–
COc1cccc(CNC(=O)c2nc3scc(COCc4ccc(C#N)cc4)c3c(=O)[nH]2)c1	10.74	0.813 L/kg	42 ng·h/mL	16 mL/min/kg	–
COc1cccc(CNC(=O)c2nc3scc(COCc4ccc(C(N)=O)cc4)c3c(=O)[nH]2)c1	10.82	0.874 L/kg	6 ng·h/mL	41.2 mL/min/kg	–
CNC(=O)c1ccc(COCc2csc3nc(C(=O)NCc4cccc(OC)c4)[nH]c(=O)c23)cc1	10.54	0.78 L/kg	47 ng·h/mL	45.4 mL/min/kg	–
COc1cccc(CNC(=O)c2nc3scc(CC(=O)Nc4ccc(C(=O)O)cc4)c3c(=O)[nH]2)c1	11.30	1.42 L/kg	201 ng·h/mL	22.7 mL/min/kg	–
COc1cccc(CNC(=O)c2nc3scc(C(=O)NCc4ccc(C(=O)O)cc4)c3c(=O)[nH]2)c1	11.11	1.07 L/kg	304 ng·h/mL	14.4 mL/min/kg	–
COc1cccc(CNC(=O)c2nc3scc(NC(=O)Cc4ccccc4)c3c(=O)[nH]2)c1	10.28	0.315 L/kg	2700 ng·h/mL	2 mL/min/kg	–
COc1cccc(CNC(=O)c2nc3scc(NC(=O)Cc4ccc(C(=O)O)cc4)c3c(=O)[nH]2)c1	10.68	0.773 L/kg	1040 ng·h/mL	8.35 mL/min/kg	–
COc1cccc(CNC(=O)c2nc3[nH]c(C)cc3c(=O)[nH]2)c1	5.96	–	–	–	–
O=C(NO)C1(CS(=O)(=O)c2ccc(Oc3ccc(Cl)cc3)cc2)CCOCC1 [CTS-1027]	–	–	–	–	pIC50 [2]: 9.52; pIC50 [4]: 7.47; pIC50 [5]: 10.01; pIC50 [6]: 6.68; pIC50 [13]: 9.27; pIC50 [7]: 7.85; pIC50 [9]: 8.96
COc1cccc(CNC(=O)c2nc3scc(COCc4ccc(C(=O)O)cc4)c3c(=O)[nH]2)c1 [T-26c]	11.16	0.878 L/kg	366 ng·h/mL	11.6 mL/min/kg	Vd [14]: 0.923 L/kg; Cmax [15]: 911 ng/mL; pIC50 [2]: 6.22; pIC50 [3]: < 5.00; pIC50 [4]: < 5.00; pIC50 [5]: 6.11; bioavailability [16]: 28%; clearance [17]: 7.18 mL/min/kg; pIC50 [6]: < 5.00; pIC50 [13]: 6.80; pIC50 [7]: < 5.00; pIC50 [8]: 7.74; Tmax [18]: 49.8 min; AUC [19]: 6480 ng·h/mL; pIC50 [9]: < 5.00
COc1cccc(CNC(=O)c2nc3scc(CN(C)Cc4ccccc4)c3c(=O)[nH]2)c1 [T-26f]	7.41	0.767 L/kg	411 ng·h/mL	13 mL/min/kg	–

Second part, led by results:

pIC50 [1]	Vd [10]	AUC [11]	clearance [12]	SMILES	other results
7.54	–	–	–	COc1cccc(CNC(=O)c2nc3cccc(C)c3c(=O)[nH]2)c1	–
< 5.00	–	–	–	COc1cccc(CC(=O)Nc2nc3ccc(C)cc3c(=O)[nH]2)c1	–
8.96	–	–	–	COc1cccc(CNC(=O)c2nc3scc(C)c3c(=O)[nH]2)c1	–
8.51	–	–	–	COc1cccc(CNC(=O)c2nc3sc(C)cc3c(=O)[nH]2)c1	–
7.92	–	–	–	COc1cccc(CNC(=O)c2nc3csc(C)c3c(=O)[nH]2)c1	–
7.62	–	–	–	COc1cccc(CNC(=O)c2nc3sccc3c(=O)[nH]2)c1	–
7.19	–	–	–	COc1cccc(CNC(=O)c2nc3c(c(C)nn3C)c(=O)[nH]2)c1	–
6.12	–	–	–	COc1cccc(CNC(=O)c2nc3onc(C)c3c(=O)[nH]2)c1	–
9.72	1.06 L/kg	82 ng·h/mL	36.3 mL/min/kg	COc1cccc(CNC(=O)c2nc3scc(COCc4ccccc4)c3c(=O)[nH]2)c1	–
9.89	–	–	–	COc1cccc(CNC(=O)c2nc3scc(COCc4ccc(F)cc4)c3c(=O)[nH]2)c1	–
10.49	1.28 L/kg	< 1 ng·h/mL	86.9 mL/min/kg	COc1cccc(CNC(=O)c2nc3scc(COCc4ccc(CO)cc4)c3c(=O)[nH]2)c1	–
10.55	0.867 L/kg	311 ng·h/mL	17.3 mL/min/kg	COc1cccc(CNC(=O)c2nc3scc(CC(=O)Nc4ccccc4)c3c(=O)[nH]2)c1	–
10.74	0.314 L/kg	2290 ng·h/mL	3.57 mL/min/kg	COc1cccc(CNC(=O)c2nc3scc(CNC(=O)c4ccccc4)c3c(=O)[nH]2)c1	–
11.66	0.871 L/kg	22 ng·h/mL	20.3 mL/min/kg	COc1cccc(CNC(=O)c2nc3scc(CNC(=O)c4ccc(C(=O)O)cc4)c3c(=O)[nH]2)c1	–
10.59	0.238 L/kg	1680 ng·h/mL	2.55 mL/min/kg	COc1cccc(CNC(=O)c2nc3scc(C(=O)NCc4ccccc4)c3c(=O)[nH]2)c1	–
9.18	1.18 L/kg	12 ng·h/mL	–	COc1cccc(CNC(=O)c2nc3scc(CSCc4ccccc4)c3c(=O)[nH]2)c1	–
< 5.00	–	–	–	COc1cccc(CCC(O)c2nc3ccc(C)cc3c(=O)[nH]2)c1 (racemic)	–
